Our source for the cytotoxicity values is ChEMBL document CHEMBL4513216, “Probing the Open Global Health Chemical Diversity Library for Multistage-Active Starting Points for Next-Generation Antimalarials” (ACS Infect Dis, 2020).

A short description of the series: Toxicity liver stage against HepG2, at 10uM. It counts as cell-based. Also on record: test concentration 10 uM, cell line HepG2-A16-CD81EGFP. Particulars: human, HepG2-A16-CD81EGFP cells; read-out: INHIBITION
The essentials:
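Uninfected HepG2-A16-CD81EGFP cells, 3 × 10^3 per well, 1536-well, plated on prespotted compound at 10 μM final, parasite-free screening media added to match infected plates; puromycin 10 μM positive, DMSO 0.5% negative; run in parallel with 48 h PbLuc assay at 37 °C, 5% CO2; viability by CellTiter-Glo luminescence, normalized to controls.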
As to `COc1nonc1NCn1nc(C)cc1C`, the cytotoxicity at 10 µM is -15%.
To `Cc1cc2nc(CO[C@H]3CN(C4CCCCC4)C[C@H]3F)[nH]c2cc1C` belongs -17.5%; to `Cc1ccccc1NC(=O)Nc1cc(N2CCCC2)ncn1`, -7.73%; to `CN(C)S(=O)(=O)N1CCC(Oc2cccnn2)CC1`, 3.05%.
The same measure for `O=C(NCCN1CCCC1)c1nc2c(o1)CN(c1ncccn1)C2`: 1.24%; for `COCC(=O)N1CCC2(CC1)CC(N1CCN(C)CC1)CO2` (stereo unspecified): -1.25%.
To `O=C(C1CN(CC2CC2)CC12CCOCC2)N1CCCC1` (stereo unspecified) belongs 7.28%; to `COC1COC2(CCN(C(=O)c3cocn3)CC2)C1` (stereo unspecified), 9.64%.
Turning to `CN1CCN(C(=O)[C@H]2C[C@H]3[C@H](CCN3Cc3nccs3)O2)CC1`, the cytotoxicity at 10 µM amounted to 1.73%.
`CNc1oc(-c2cc(S(=O)(=O)N3CCCCCC3)c(C)o2)nc1C#N`: the cytotoxicity at 10 µM was -5.28%.
To `Cc1nn(CC(=O)O)c2nccc(-c3ccc(F)cc3)c12` belongs -4.17%.
To `CC1(C(=O)N2CCOCC2)CN(Cc2c[nH]cn2)CCO1` (stereo unspecified) belongs -4.61%.
To `O[C@@H]1CN(Cc2ccncc2)C[C@H]1Oc1ccccc1` belongs -1.44%; to `O=C(Cn1c(=O)n(Cc2ccco2)c2ncccc21)NC1CC1`, -6.33%.
`COc1ncc(C2(O)CCN(Cc3cc(F)cc(F)c3)CC2)c(OC)n1`: the cytotoxicity at 10 µM is 0.331%.
The same measure for `O=C(N[C@@H]1CN(Cc2ccc3cc[nH]c3c2)C[C@H]1O)c1cnccn1`: -8.22%; for `Cc1cc(C2CCCN2C(=O)c2ccc(OCC(N)=O)cc2)no1` (stereo unspecified): -43.9%; for `COCc1c(Br)cccc1NC(=O)CC(F)(F)F`: 2.38%.
To `Cn1cc(S(=O)(=O)Nc2ccc3[nH]c(C4CCC4)nc3c2)cn1` belongs -8.36%; to `Cc1noc(C2CCCN(C(=O)c3cccc(Cl)c3)C2)n1` (stereo unspecified), -1.58%.
To `O=C(NC1CCN(CC2CCCC2)C1)N1CCC(OCC2CC2)CC1` (stereo unspecified) belongs 9.86%.
As to `CCc1noc(CNc2cc3c(cc2Cl)OCCO3)n1`, the cytotoxicity at 10 µM is -0.18%.
To `Cn1cnc(S(=O)(=O)N2CCCc3cccc(F)c32)c1Cl` belongs -4.63%; to `CC(=O)Nc1ccc(CNCC(O)c2ccccc2)cc1` (stereo unspecified), -10.1%.
The same measure for `COc1ccc2c(c1)CCCN(CC(=O)NCC1CCCO1)C2` (stereo unspecified): -12%; for `CCc1ccc(CNC(=O)Nc2cc(C)on2)s1`: -11.6%; for `O=C(CN1CCc2cncnc2C1)N1CCc2sccc2C1`: 11.9%.
The same measure for `O=C(NC1CCN(c2ncccn2)CC1)c1sccc1C1CC1`: -5.75%.
Regarding `Cc1ccc(S(=O)(=O)NCCc2cccnc2)cc1C`, the cytotoxicity at 10 µM was 0.645%.
The same measure for `COCCN(Cc1ccc(F)cc1Cl)C(=O)c1csnn1`: 11.6%.
To `N#CCc1ccc(NC(=O)CNc2ccc(Br)cc2F)cc1` belongs 0.997%; to `CN(CCn1cccn1)C1CCCN(Cc2noc(C3CC3)n2)C1` (stereo unspecified), 15%.
To `O=C(CCc1ccncc1)Nc1ccc(OCC2CC2)cc1` belongs -2.56%; to `COc1cc2c(cc1OC)S(=O)(=O)N(Cc1ccccc1C)C2=O`, 10.3%.
In the case of `CC1C(=O)Nc2cccnc2N1S(=O)(=O)c1cc(F)cc(F)c1` (stereo unspecified), the cytotoxicity at 10 µM is -5.26%.
To `COc1ccc(Cl)cc1CNC(=O)CN1CCC2(CCOC2)C1` (stereo unspecified) belongs -61.7%.
The same measure for `Cc1ccc(C2CCCCCN2CCNS(C)(=O)=O)o1` (stereo unspecified): 0.395%; for `CCN(C)S(=O)(=O)NCC(O)c1cc2ccccc2s1` (stereo unspecified): -8.26%; for `CN1CCN(C(=O)Cc2ccc(S(=O)(=O)C(F)F)cc2)CC1`: 12%.
To `O=C(CCN1CCC(c2cc3ccccc3[nH]2)CC1)N1CCOCC1` belongs -3.81%; to `CC(C)(C)c1cnc(CN2CCC(NC(=O)Nc3ccccc3)CC2)o1`, -12.3%; to `CN(C)C(=O)NCC1CC2(CO1)CN(c1nncs1)C2` (stereo unspecified), -96.3%.
In the case of `O=C(CC(F)(F)F)N1CCC2(CCCN(c3nncs3)C2)C1` (stereo unspecified), the cytotoxicity at 10 µM is -105%.
As for `Cn1cnc(-c2nc(C(=O)NCCN3CCCC3)c3ccccn23)c1`, the cytotoxicity at 10 µM is -109%.
To `CN1CCCCC1C(=O)N1CCN(c2ccccc2C#N)CC1` (stereo unspecified) belongs -6.85%; to `CCN(Cc1c(F)cccc1Cl)c1cc(C2CCNCC2)nc(C)n1`, 5.16%.
The same measure for `Cc1cnc(CNc2ncc(C)c(-c3cnn(C)c3)n2)cn1`: 7.86%.
To `CCOc1cc2c(cc1CN1CCC3(CC1)CNC(=O)C3)CCC2` belongs -2.04%.
In the case of `CCc1ccc(CN2CCN(CCOC)[C@@H]3CS(=O)(=O)C[C@@H]32)cc1`, the cytotoxicity at 10 µM was -5.72%.
As for `COc1cccc(CN(C)Cc2[nH]c3ccccc3c2C)c1O`, the cytotoxicity at 10 µM is 3.38%.
Consider `COC[C@]1(O)CCN(C2CCN(c3ccc(F)c(F)c3)CC2)CC1(C)C`, for which the cytotoxicity at 10 µM was -3.85%.
To `Cc1ccccc1OCC(O)C(=O)N1CCC2(CC1)CN(C)C(=O)O2` (stereo unspecified) belongs -47.6%; to `CCCn1cc(C(=O)NC2CCN(CC(=O)NC3CC3)CC2)c(C)n1`, 2.29%; to `O=C(NCCc1ccc(Cl)cc1)c1coc(CN2CCOCC2)c1`, 0.383%.
Regarding `CN(Cc1ccsc1)C(=O)c1n[nH]c(N)c1-c1ccccc1`, the cytotoxicity at 10 µM is -6.27%.
The same measure for `CCN1CCC(N2C[C@@H](C(=O)O)[C@H](c3cccc(OC)c3)C2)CC1`: -2.85%; for `COCc1noc(CN2C[C@H](NS(C)(=O)=O)[C@@H](C3CC3)C2)n1`: 1.67%.
The same measure for `CN(Cc1cc[nH]n1)C(=O)c1cn(Cc2ccccc2Cl)nn1`: 7.59%; for `CCC[C@@H]1CN(Cc2cc(OC)c3c(c2)OCO3)C[C@H]1C(=O)O`: -0.778%; for `O=C(c1ccnc(-n2cnnc2)c1)N1CCCC2(CCOC2)C1` (stereo unspecified): -15.1%.
To `COc1ccc(-c2n[nH]cc2CN(C)CCc2scnc2C)c(F)c1` belongs 3.06%; to `COC(=O)N1CCC2(CC1)CC(c1ccccc1)CN(C)C2` (stereo unspecified), 2.09%.
On to `O=C1CCC(=O)N1c1nn(Cc2ccc(F)cc2)cc1Cl`, for which the cytotoxicity at 10 µM was -13.2%.
The same measure for `O=C(Nc1cccc(CNCc2cccnc2)c1)C1CCCC1`: -9.27%.
To `CCN1CCN(C(=O)c2ccc(Cn3ccccc3=O)o2)CC1` belongs -9.39%; to `O=C(COCC(F)(F)F)N1CCCC(n2cccn2)C1` (stereo unspecified), -6.28%; to `COc1c(CNC(c2ccccc2)c2nccn2C)c(C)nn1C` (stereo unspecified), -3.16%.
To `O=C(c1cccc2c1OCCO2)N1CCCC1Cn1cccn1` (stereo unspecified) belongs -10.7%; to `COC(=O)c1cccn1C1CCN(C(=O)c2cc(F)ccc2F)CC1`, -9.62%.
Consider `Cc1ccc(N(C)C2CCN(C(=O)c3ccsc3)CC2)nn1`, for which the cytotoxicity at 10 µM is -12.1%.
To `Cc1cc(C)n(CC2CCCN2CCc2ccncc2)n1` (stereo unspecified) belongs -15.5%.
With `CC(C)c1nn(C)c(N(C)C)c1CNCc1ccccc1CN(C)C`, the cytotoxicity at 10 µM worked out at 1.53%.
To `CN(C)C(=O)CN1CCN(C(=O)Cc2csc(-c3ncccn3)n2)CC1` belongs -8.52%; to `O=C1C(NS(=O)(=O)c2cc(F)cc(F)c2)CCN1Cc1ccccc1` (stereo unspecified), -10%.
`CCCNC(=O)C1CCN(Cc2csc(C(C)(C)C)n2)CC1`: the cytotoxicity at 10 µM is -9.11%.
For the compound `CS(=O)(=O)c1ccc(CNC2CCCN(c3cccnn3)C2)cc1` (stereo unspecified), the cytotoxicity at 10 µM was determined as 1.3%.
Regarding `OCC1CCCN1c1cc(N2CCC(OC3CCCC3)CC2)ncn1` (stereo unspecified), the cytotoxicity at 10 µM is -2.43%.
Consider `CNC(=O)N1CCC2(CC1)CN(C)Cc1cc(F)ccc12`, for which the cytotoxicity at 10 µM is 4.16%.
To `CN(CCO)CC1COCCN1C(=O)CCC1CCCC1` (stereo unspecified) belongs -9.83%; to `CCN1CCN(C)C(=O)C12CCN(Cc1cccc(C)c1)CC2`, -2.95%.
For the compound `CN(C)C(=O)CO[C@H]1CN(Cc2ccoc2)[C@@H]2COC[C@H]12`, the cytotoxicity at 10 µM was 6.17%.
`Cc1nc(C)c(C(=O)N2CCc3nc4c(C)csc4c(=O)n3CC2)s1`: the cytotoxicity at 10 µM turned out to be 4.11%.
As to `O=C1C[C@@H]2[C@H](CCN2Cc2ccco2)N1c1ccsc1`, the cytotoxicity at 10 µM amounted to 8.55%.
The same measure for `COCCN1CCN(C)C2(CCN(C(=O)c3ccnnc3)CC2)C1=O`: 11.6%.
The same measure for `COCCN1CCO[C@@H]2CN(S(=O)(=O)c3cccnc3)C[C@@H]2C1`: 16.3%.
The same measure for `COCCN1CCC2(CC1)CN(C(=O)c1ccccc1)CCO2`: 1.61%; for `O=C([C@H]1CCS(=O)(=O)[C@@H]2CN(CCc3ccccc3)C[C@H]12)N1CCCC1`: 0.688%; for `CC(=O)N1CCC2(CN(CC3CCCC3)C2)C1`: 2.05%.
Consider `O=C(c1cnccn1)N1CCOC2(CCCN(c3ncccc3F)C2)C1` (stereo unspecified), for which the cytotoxicity at 10 µM was found to be 0.199%.
The same measure for `CCN1CC(=O)NCC12CCN(C(=O)c1ccno1)C2` (stereo unspecified): -2.75%.
To `CC(=O)N1CCO[C@@H]2CN(Cc3cccc(Cl)c3)C[C@@H]2C1` belongs -104%; to `O=C(CO)N1CCOC2(CCCN(c3ncc(F)cn3)C2)C1` (stereo unspecified), 12.4%.
To `CN(C)CCn1c2c(ccc1=O)CC(NC(=O)NC1CCCC1)CC2` (stereo unspecified) belongs -0.913%; to `CC(=O)NCc1noc2c1CN(CCN1CCCC1)CC2`, -5.46%.
Consider `Cc1ccc(CN2C[C@@H]3C[C@H](C(=O)NCc4cccnc4)[C@H](C2)O3)o1`, for which the cytotoxicity at 10 µM was 3.82%.
The same measure for `Oc1cccc(CN2C[C@@H]3CC[C@H]2CN(Cc2ccc(F)cc2)C3)c1`: -135%.
